Test results taken from ChEMBL document CHEMBL1145361, “3-Amino-1-alkyl-cyclopentane carboxamides as small molecule antagonists of the human and murine CC chemokine receptor 2” (Bioorg Med Chem Lett, 2007).

Columns and labels:
[1] = molecular target: C-C chemokine receptor type 2 (Mus musculus, UniProt P51683); assay: Displacement of [125I]MCP1 from mouse CCR2 receptor expressed in CHO cells; format: cell-based
[2] = Half life in Sprague-Dawley rat at 3 mg/kg, po; format: ADME, organism-based; design: dose 3 mg/kg, route oral; conditions: in vivo
Procedure, shortened: (§1)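 Male Sprague–Dawley rats were dosed intravenously at 1.0 mg/kg and orally at 3.0 mg/kg. Clearance, volume of distribution, t1/2, Cmax, Tmax, oral bioavailability (F%) and AUC were determined, with oral AUC normalized.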

[3] = molecular target: C-C chemokine receptor type 2 (Homo sapiens, UniProt P41597); assay: Inhibition of Ca2+ flux in human monocytes; format: functional, cell-based
[4] = Cmax in Sprague-Dawley rat at 3 mg/kg, po; format: ADME, organism-based; design: dose 3 mg/kg, route oral; conditions: in vivo; procedure, shortened: as §1
[5] = Clearance in Sprague-Dawley rat at 1 mg/kg, iv; format: ADME, organism-based; design: dose 1 mg/kg, route intravenous; conditions: in vivo; procedure, shortened: as §1
[6] = Bioavailability in Sprague-Dawley rat at 3 mg/kg, po; format: ADME, organism-based; conditions: in vivo; procedure, shortened: as §1
[7] = Volume of distribution in Sprague-Dawley rat at 1 mg/kg, iv; format: ADME, organism-based; design: dose 1 mg/kg, route intravenous; conditions: in vivo, read-out: Vdss; procedure, shortened: as §1
[8] = Half life in Sprague-Dawley rat at 1 mg/kg, iv; format: ADME, organism-based; design: dose 1 mg/kg, route intravenous; conditions: in vivo; procedure, shortened: as §1
[9] = Tmax in Sprague-Dawley rat at 3 mg/kg, po; format: ADME, organism-based; design: dose 3 mg/kg, route oral; conditions: in vivo; procedure, shortened: as §1
[10] = molecular target: C-C chemokine receptor type 2 (Homo sapiens, UniProt P41597, I40L); assay: Displacement of [125I]MCP1 from human CCR2 I40L mutant expressed in CHO cells; format: cell-based
Procedure, shortened: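 Radioligand competition was run at room temperature for 45 min in 50 mM Hepes, 5 mM MgCl2, 1 mM CaCl2, pH 7.4, with 0.5% BSA and protease inhibitors. The reaction was stopped by filtration through GF/B filters presoaked in 0.10% polyethyleneimine to separate bound from free ligand.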

[11] = molecular target: C-C chemokine receptor type 2 (Mus musculus) (UniProt P51683); assay: Displacement of [125I]MCP1 from mouse CCR2 receptor expressed in CHO cells at 1 uM; format: cell-based
Chain of C-C chemokine receptor type 2 (Mus musculus) (P51683 whole entry, looked up): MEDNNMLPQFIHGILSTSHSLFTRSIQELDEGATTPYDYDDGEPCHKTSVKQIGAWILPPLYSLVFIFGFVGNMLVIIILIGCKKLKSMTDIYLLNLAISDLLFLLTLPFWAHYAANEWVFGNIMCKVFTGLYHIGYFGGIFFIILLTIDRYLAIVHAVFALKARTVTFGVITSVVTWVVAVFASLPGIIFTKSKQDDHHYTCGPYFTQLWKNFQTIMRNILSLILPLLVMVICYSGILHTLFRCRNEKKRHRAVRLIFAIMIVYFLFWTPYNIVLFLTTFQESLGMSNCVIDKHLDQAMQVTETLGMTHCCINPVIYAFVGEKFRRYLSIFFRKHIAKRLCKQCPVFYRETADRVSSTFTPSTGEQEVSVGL

Chain of C-C chemokine receptor type 2 (Mus musculus, UniProt P51683) (P51683 whole entry): as the sequence (P51683 whole entry, looked up) above
Chain of C-C chemokine receptor type 2 (Homo sapiens, UniProt P41597) (P41597 whole entry): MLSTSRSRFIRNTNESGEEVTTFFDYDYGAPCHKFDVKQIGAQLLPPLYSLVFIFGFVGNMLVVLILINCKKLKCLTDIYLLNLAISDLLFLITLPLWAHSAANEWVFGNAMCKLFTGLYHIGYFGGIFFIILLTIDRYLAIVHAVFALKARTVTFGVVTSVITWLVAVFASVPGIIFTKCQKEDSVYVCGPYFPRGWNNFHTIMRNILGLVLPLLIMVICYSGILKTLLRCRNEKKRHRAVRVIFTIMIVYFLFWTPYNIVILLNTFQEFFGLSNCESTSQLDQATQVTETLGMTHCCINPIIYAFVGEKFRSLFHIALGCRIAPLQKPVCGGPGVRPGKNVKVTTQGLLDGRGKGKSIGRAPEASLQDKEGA
Chain of C-C chemokine receptor type 2 (Homo sapiens, UniProt P41597, I40L) (P41597 whole entry I40L): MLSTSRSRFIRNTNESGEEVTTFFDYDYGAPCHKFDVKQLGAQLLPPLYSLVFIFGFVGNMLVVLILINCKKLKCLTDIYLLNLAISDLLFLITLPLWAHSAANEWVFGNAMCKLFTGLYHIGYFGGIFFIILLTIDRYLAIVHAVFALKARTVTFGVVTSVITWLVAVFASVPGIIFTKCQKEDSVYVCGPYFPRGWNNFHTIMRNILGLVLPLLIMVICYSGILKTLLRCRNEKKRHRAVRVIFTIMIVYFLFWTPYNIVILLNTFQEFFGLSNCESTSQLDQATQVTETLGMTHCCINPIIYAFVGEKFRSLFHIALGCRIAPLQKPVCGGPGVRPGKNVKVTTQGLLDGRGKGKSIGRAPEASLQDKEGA

SMILES	IC50 [1] [nM]	IC50 [10] [nM]	also measured
CC(C)[C@]1(C(=O)NCc2cc(F)cc(C(F)(F)F)c2)CC[C@@H](N2CC[C@]3(C=Cc4ccccc43)[C@@H](C)C2)C1	5	3.1	half-life [2]: 2 h; IC50 [3]: 0.71 nM; Cmax [4]: 414 nM; clearance [5]: 19.4 mL/min/kg; bioavailability [6]: 32%; Vd [7]: 2.99 L/kg; half-life [8]: 2.5 h; Tmax [9]: 0.83 h
C[C@H]1CN([C@@H]2CC[C@H](C(=O)NCc3cc(C(F)(F)F)cc(C(F)(F)F)c3)C2)CC[C@]12C=Cc1ccccc12	–	20	Activity [11]: 27%
C[C@H]1CN([C@@H]2CC[C@](C)(C(=O)NCc3cc(C(F)(F)F)cc(C(F)(F)F)c3)C2)CC[C@]12C=Cc1ccccc12	126	9	–
CC(C)C[C@]1(C(=O)NCc2cc(F)cc(C(F)(F)F)c2)CC[C@@H](N2CC[C@]3(C=Cc4ccccc43)[C@@H](C)C2)C1	7.5	3.9	IC50 [3]: 2.04 nM
CCC1(C(=O)NCc2cc(C(F)(F)F)cc(C(F)(F)F)c2)CCC(N2CC[C@]3(C=Cc4ccccc43)[C@@H](C)C2)C1 (stereo partly specified)	17.5	10	–
C[C@H]1CN(C2CCC(C(=O)NCc3cc(C(F)(F)F)cc(C(F)(F)F)c3)(C3CC3)C2)CC[C@]12C=Cc1ccccc12 (stereo partly specified)	45	6.5	–
CCC1(C(=O)NCc2cc(F)cc(C(F)(F)F)c2)CCC(N2CC[C@]3(C=Cc4ccccc43)[C@@H](C)C2)C1 (stereo partly specified)	3.5	3.3	–
C[C@H]1CN(C2CCC(CC3CCC3)(C(=O)NCc3cc(F)cc(C(F)(F)F)c3)C2)CC[C@]12C=Cc1ccccc12 (single isomer, unassigned; diastereomer 4) [listing 1 of 2 here]	–	–	Activity [11]: 49%
CS[C@]1(C(=O)NCc2cc(C(F)(F)F)cc(C(F)(F)F)c2)CC[C@@H](N2CC[C@]3(C=Cc4ccccc43)[C@@H](C)C2)C1	351	28	–
C[C@H]1CN(C2CCC(CC3CCC3)(C(=O)NCc3cc(F)cc(C(F)(F)F)c3)C2)CC[C@]12C=Cc1ccccc12 (single isomer, unassigned; diastereomer 4) [listing 2 of 2 here]	–	229	–
C[C@H]1CN([C@@H]2CC[C@@](C(=O)NCc3cc(F)cc(C(F)(F)F)c3)(C3CC3)C2)CC[C@]12C=Cc1ccccc12	8	1.9	IC50 [3]: 0.63 nM
CSC[C@]1(C(=O)NCc2cc(C(F)(F)F)cc(C(F)(F)F)c2)CC[C@@H](N2CC[C@]3(C=Cc4ccccc43)[C@@H](C)C2)C1	65.5	13	–
CCC[C@]1(C(=O)NCc2cc(C(F)(F)F)cc(C(F)(F)F)c2)CC[C@@H](N2CC[C@]3(C=Cc4ccccc43)[C@@H](C)C2)C1	44.3	16	–
C[C@H]1CN(C2CCC(CC3CCC3)(C(=O)NCc3cc(F)cc(C(F)(F)F)c3)C2)CC[C@]12C=Cc1ccccc12 (single isomer, unassigned; diastereomer 2)	147	32	–
CCCCCCC1(C(=O)NCc2cc(F)cc(C(F)(F)F)c2)CCC(N2CC[C@]3(C=Cc4ccccc43)[C@@H](C)C2)C1 (stereo partly specified)	128	27	–
C[C@H]1CN(C2CCC(CC3CC3)(C(=O)NCc3cc(F)cc(C(F)(F)F)c3)C2)CC[C@]12C=Cc1ccccc12 (stereo partly specified)	15	5.5	–
CC(C)C[C@]1(C(=O)NCc2cc(C(F)(F)F)cc(C(F)(F)F)c2)CC[C@@H](N2CC[C@]3(C=Cc4ccccc43)[C@@H](C)C2)C1	26	8	–
CC(C)[C@]1(C(=O)NCc2cc(C(F)(F)F)cc(C(F)(F)F)c2)CC[C@@H](N2CC[C@]3(C=Cc4ccccc43)[C@@H](C)C2)C1	15	7.6	–
C[C@H]1CN(C2CCC(CC3CCC3)(C(=O)NCc3cc(F)cc(C(F)(F)F)c3)C2)CC[C@]12C=Cc1ccccc12 (single isomer, unassigned; diastereomer 3)	559	135	–
C[C@H]1CN(C2CCC(CC3CCC3)(C(=O)NCc3cc(F)cc(C(F)(F)F)c3)C2)CC[C@]12C=Cc1ccccc12 (stereo partly specified)	28	6.3	–
COCC1(C(=O)NCc2cc(C(F)(F)F)cc(C(F)(F)F)c2)CCC(N2CC[C@]3(C=Cc4ccccc43)[C@@H](C)C2)C1 (stereo partly specified)	93	15.5	–
C[C@H]1CN(C2CCC(CC3CC3)(C(=O)NCc3cc(C(F)(F)F)cc(C(F)(F)F)c3)C2)CC[C@]12C=Cc1ccccc12 (stereo partly specified)	63.5	20	–
CCCCCCC1(C(=O)NCc2cc(C(F)(F)F)cc(C(F)(F)F)c2)CCC(N2CC[C@]3(C=Cc4ccccc43)[C@@H](C)C2)C1 (stereo partly specified)	279	231	–
C[C@H]1CN([C@@H]2CC[C@](C)(C(=O)NCc3cc(F)cc(C(F)(F)F)c3)C2)CC[C@]12C=Cc1ccccc12	57	4	–
COCC1(C(=O)NCc2cc(F)cc(C(F)(F)F)c2)CCC(N2CC[C@]3(C=Cc4ccccc43)[C@@H](C)C2)C1 (stereo partly specified)	74	8.5	–
C[C@H]1CN([C@@H]2CC[C@](CC3CCC3)(C(=O)NCc3cc(C(F)(F)F)cc(C(F)(F)F)c3)C2)CC[C@]12C=Cc1ccccc12	64	19	–
CS[C@]1(C(=O)NCc2cc(F)cc(C(F)(F)F)c2)CC[C@@H](N2CC[C@]3(C=Cc4ccccc43)[C@@H](C)C2)C1	193	67	–
CCCC1(C(=O)NCc2cc(F)cc(C(F)(F)F)c2)CCC(N2CC[C@]3(C=Cc4ccccc43)[C@@H](C)C2)C1 (stereo partly specified)	17	5	–
CSC[C@]1(C(=O)NCc2cc(F)cc(C(F)(F)F)c2)CC[C@@H](N2CC[C@]3(C=Cc4ccccc43)[C@@H](C)C2)C1	17	3.5	–
